Tests used:
Adenosine receptor A1 = target: T1, Adenosine receptor A1 (Rattus norvegicus, UniProt P25099); assay: Displacement of [3H]DPCPX from rat brain cortical membrane A1AR assessed as GTP shift
T1 sequence (P25099 whole entry): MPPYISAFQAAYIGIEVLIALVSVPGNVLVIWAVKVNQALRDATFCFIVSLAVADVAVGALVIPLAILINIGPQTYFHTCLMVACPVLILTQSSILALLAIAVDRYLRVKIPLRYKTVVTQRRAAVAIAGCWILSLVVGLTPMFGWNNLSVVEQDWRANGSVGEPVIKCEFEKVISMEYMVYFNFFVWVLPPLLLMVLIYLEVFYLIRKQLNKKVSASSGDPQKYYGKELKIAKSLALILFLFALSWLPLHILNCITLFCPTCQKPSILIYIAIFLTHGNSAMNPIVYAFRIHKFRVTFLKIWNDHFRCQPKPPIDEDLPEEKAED

Adenosine receptor A3 [1] = target: T2, Adenosine receptor A3 (Rattus norvegicus, UniProt P28647); assay: Antagonist activity at rat A3AR expressed in CHO cells assessed as reduction in NECA-induced inhibition of forskolin-stimulated cAMP accumulation at 10 uM incubated for 2 hrs by fluorescence based assay
T2 sequence (P28647 whole entry): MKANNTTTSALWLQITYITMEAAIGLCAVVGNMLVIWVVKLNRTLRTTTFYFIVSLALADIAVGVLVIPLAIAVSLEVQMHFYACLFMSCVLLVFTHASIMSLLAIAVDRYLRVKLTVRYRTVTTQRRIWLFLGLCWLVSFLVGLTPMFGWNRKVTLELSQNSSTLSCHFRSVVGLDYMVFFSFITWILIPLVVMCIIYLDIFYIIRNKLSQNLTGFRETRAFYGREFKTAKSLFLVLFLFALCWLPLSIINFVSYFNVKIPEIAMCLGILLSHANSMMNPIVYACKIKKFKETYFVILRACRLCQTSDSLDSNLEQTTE
How it was run: (§1)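 CHO cells stably expressing rat A3 AR, seeded at 150,000-200,000 cells/well. Cells washed, then held 2 h at 37 °C in HBSS with 20 mM HEPES (pH 7.3) and 2 U/ml adenosine deaminase. Forskolin (10 μM) plus NECA concentration series added at 36.5 °C, with or without test compound. Stopped by hot lysis solution (90 °C, 4 mM Na2EDTA, Triton X-100). Data normalized to forskolin (100%) and buffer (0%). KB calculated, n=3.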

Adenosine receptor A3 [2] = target: T2, Adenosine receptor A3; assay: Antagonist activity at rat A3AR expressed in CHO cells assessed as reduction in NECA-induced inhibition of forskolin-stimulated cAMP accumulation incubated for 2 hrs by fluorescence based assay; how it was run: as §1
Adenosine receptor A3 [3] = target: T2, Adenosine receptor A3; assay: Antagonist activity at rat A3AR expressed in CHO cells assessed as reduction in NECA-induced inhibition of forskolin-stimulated cAMP accumulation at 3 uM incubated for 2 hrs by fluorescence based assay; how it was run: as §1

GTP shift (Adenosine receptor A1)	EC50 (Adenosine receptor A3 [1]) [nM]	EC50 (Adenosine receptor A3 [2]) [nM]	EC50 (Adenosine receptor A3 [3]) [nM]	Compound
1				COc1ccc(C(=O)Nc2nc(-c3ccccc3)c(C(=O)c3ccc(C)cc3)s2)cc1
1				O=C(Nc1nc(-c2ccccc2)c(C(=O)c2ccc(Cl)cc2)s1)c1ccccc1

More lines, now with the values behind:

Compound	GTP shift (Adenosine receptor A1)	EC50 (Adenosine receptor A3 [1]) [nM]	EC50 (Adenosine receptor A3 [2]) [nM]	EC50 (Adenosine receptor A3 [3]) [nM]
O=C(Nc1nc(-c2ccccc2)c(C(=O)c2ccc(F)cc2F)s1)c1ccccc1	0.9			
Cc1ccc(C(=O)c2sc(NC(=O)c3ccco3)nc2-c2ccccc2)cc1	1.3			
O=C(Nc1nc(-c2ccccc2)c(-c2nc3ccccc3c(=O)n2-c2ccc(Cl)cc2)s1)c1ccco1		1720	5.3	57
